Laboratory results: ChEMBL document CHEMBL1144069, “Cytotoxic activities of hypocretenolides from Leontodon hispidus” (J Nat Prod, 1999)
Calls of active or inactive are those of the source. The rule behind the calls is not given here.

Experiments:
Format in all cases: functional, cell-based
[1] = Cytotoxicity against human GTB cells after 5 hrs by MTT assay
In short: (§1)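 Leukemic cells at 0.5 × 10^6 cells/mL in RPMI were exposed to 0.01–2.00 µM compound (0.1% final DMSO) at 37 °C and 5% CO2. Viability was measured as MTT formazan, dissolved in DMSO and read at 550 and 630 nm. Three wells per point, on three separate days (n = 9). IC50 was taken graphically from per-experiment dose curves.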

HL-60 [2] = assay: Cytotoxicity against human HL-60 cells after 5 hrs by MTT assay; conditions: HL-60, 5 h; in short: as §1
A-431 [3] = assay: Cytotoxicity against human A431 cells after 24 hrs by [3H]thymidine incorporation assay
In short: (§2)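 Adherent tumor cells (100 µL at 1 × 10^6 cells/mL) were overlaid with 100 µL of medium containing compound in the 0.25–4.00 µM range (0.1% final DMSO). The medium control had no compound. Cells were incubated for 24, 48 or 72 h at 37 °C and 5% CO2, then pulsed 24 h with 3H-thymidine. They were harvested onto glass filters and counted by liquid scintillation. Three wells per point, on three separate days (n = 9). IC50 was taken graphically.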

A-431 [4] = assay: Cytotoxicity against human A431 cells after 48 hrs by [3H]thymidine incorporation assay; in short: as §2
A-431 [5] = assay: Cytotoxicity against human A431 cells after 72 hrs by [3H]thymidine incorporation assay; in short: as §2
HEp-2 [6] = assay: Cytotoxicity against human HEP2 cells after 24 hrs by [3H]thymidine incorporation assay; in short: as §2
HEp-2 [7] = assay: Cytotoxicity against human HEP2 cells after 48 hrs by [3H]thymidine incorporation assay; in short: as §2
HEp-2 [8] = assay: Cytotoxicity against human HEP2 cells after 72 hrs by [3H]thymidine incorporation assay; in short: as §2
MCF7 [9] = assay: Cytotoxicity against human MCF7 cells after 24 hrs by [3H]thymidine incorporation assay; in short: as §2
MCF7 [10] = assay: Cytotoxicity against human MCF7 cells after 48 hrs by [3H]thymidine incorporation assay; in short: as §2
MCF7 [11] = assay: Cytotoxicity against human MCF7 cells after 72 hrs by [3H]thymidine incorporation assay; in short: as §2
OVCAR-3 [12] = assay: Cytotoxicity against human OVCAR-3 cells after 24 hrs by [3H]thymidine incorporation assay; in short: as §2
OVCAR-3 [13] = assay: Cytotoxicity against human OVCAR-3 cells after 48 hrs by [3H]thymidine incorporation assay; in short: as §2
OVCAR-3 [14] = assay: Cytotoxicity against human OVCAR-3 cells after 72 hrs by [3H]thymidine incorporation assay; in short: as §2
[15] = Cytotoxicity against human SK MEL28 cells after 24 hrs by [3H]thymidine incorporation assay; conditions: SK-MEL-28; in short: as §2
[16] = Cytotoxicity against human SK MEL28 cells after 48 hrs by [3H]thymidine incorporation assay; conditions: SK-MEL-28; in short: as §2
[17] = Cytotoxicity against human SK MEL28 cells after 72 hrs by [3H]thymidine incorporation assay; conditions: SK-MEL-28; in short: as §2
[18] = Cytotoxicity against human SK37 cells after 24 hrs by [3H]thymidine incorporation assay; in short: as §2
[19] = Cytotoxicity against human SK37 cells after 48 hrs by [3H]thymidine incorporation assay; in short: as §2
[20] = Cytotoxicity against human SK37 cells after 72 hrs by [3H]thymidine incorporation assay; in short: as §2
SW872 [21] = assay: Cytotoxicity against human SW872 cells after 24 hrs by [3H]thymidine incorporation assay; in short: as §2
SW872 [22] = assay: Cytotoxicity against human SW872 cells after 48 hrs by [3H]thymidine incorporation assay; in short: as §2
SW872 [23] = assay: Cytotoxicity against human SW872 cells after 72 hrs by [3H]thymidine incorporation assay
In short: (§3)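 Adherent tumour cells at 1 × 10^6 cells/mL (100 µL per well) overlaid with an equal volume of medium carrying test substance across 0.25–4.00 µM. Medium-only controls. Incubated 24, 48 or 72 h at 37 °C, 5% CO2, then pulsed 24 h with 3H-thymidine and harvested onto glass filters for scintillation counting. Final DMSO 0.1%. Triplicate wells, three days (n = 9). IC50 read graphically from each experiment's dose curve.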

ZR-75-1 [24] = assay: Cytotoxicity against human ZR-75-1 cells after 24 hrs by [3H]thymidine incorporation assay; in short: as §3
ZR-75-1 [25] = assay: Cytotoxicity against human ZR-75-1 cells after 48 hrs by [3H]thymidine incorporation assay; in short: as §3
ZR-75-1 [26] = assay: Cytotoxicity against human ZR-75-1 cells after 72 hrs by [3H]thymidine incorporation assay; in short: as §3
GTB = assay: Cytotoxicity against human GTB cells at 0.01 to 2.0 uM after 5 hrs by MTT assay; in short: as §1
HL-60 [27] = assay: Cytotoxicity against human HL-60 cells at 0.01 to 2.0 uM after 5 hrs by MTT assay; in short: as §1
A-431 [28] = assay: Cytotoxicity against human A431 cells at 0.25 to 2.0 uM after 24 hrs by [3H]thymidine incorporation assay; in short: as §2
A-431 [29] = assay: Cytotoxicity against human A431 cells at 0.25 to 2.0 uM after 48 hrs by [3H]thymidine incorporation assay; in short: as §2
A-431 [30] = assay: Cytotoxicity against human A431 cells at 0.25 to 2.0 uM after 72 hrs by [3H]thymidine incorporation assay; in short: as §2
HEp-2 [31] = assay: Cytotoxicity against human HEP2 cells at 0.25 to 2.0 uM after 24 hrs by [3H]thymidine incorporation assay; in short: as §2
HEp-2 [32] = assay: Cytotoxicity against human HEP2 cells at 0.25 to 2.0 uM after 48 hrs by [3H]thymidine incorporation assay; in short: as §2
HEp-2 [33] = assay: Cytotoxicity against human HEP2 cells at 0.25 to 2.0 uM after 72 hrs by [3H]thymidine incorporation assay; in short: as §2
MCF7 [34] = assay: Cytotoxicity against human MCF7 cells at 0.25 to 2.0 uM after 24 hrs by [3H]thymidine incorporation assay; in short: as §2
MCF7 [35] = assay: Cytotoxicity against human MCF7 cells at 0.25 to 2.0 uM after 48 hrs by [3H]thymidine incorporation assay; in short: as §2
MCF7 [36] = assay: Cytotoxicity against human MCF7 cells at 0.25 to 2.0 uM after 72 hrs by [3H]thymidine incorporation assay; in short: as §2
OVCAR-3 [37] = assay: Cytotoxicity against human OVCAR-3 cells at 0.25 to 2.0 uM after 24 hrs by [3H]thymidine incorporation assay; in short: as §2
OVCAR-3 [38] = assay: Cytotoxicity against human OVCAR-3 cells at 0.25 to 2.0 uM after 48 hrs by [3H]thymidine incorporation assay; in short: as §2
OVCAR-3 [39] = assay: Cytotoxicity against human OVCAR-3 cells at 0.25 to 2.0 uM after 72 hrs by [3H]thymidine incorporation assay; in short: as §2
SK-MEL-28 [40] = assay: Cytotoxicity against human SK MEL28 cells at 0.25 to 2.0 uM after 24 hrs by [3H]thymidine incorporation assay; in short: as §2
SK-MEL-28 [41] = assay: Cytotoxicity against human SK MEL28 cells at 0.25 to 2.0 uM after 48 hrs by [3H]thymidine incorporation assay; in short: as §2
SK-MEL-28 [42] = assay: Cytotoxicity against human SK MEL28 cells at 0.25 to 2.0 uM after 72 hrs by [3H]thymidine incorporation assay; in short: as §2
SK37 [43] = assay: Cytotoxicity against human SK37 cells at 0.25 to 2.0 uM after 24 hrs by [3H]thymidine incorporation assay; in short: as §2
SK37 [44] = assay: Cytotoxicity against human SK37 cells at 0.25 to 2.0 uM after 48 hrs by [3H]thymidine incorporation assay; in short: as §2
SK37 [45] = assay: Cytotoxicity against human SK37 cells at 0.25 to 2.0 uM after 72 hrs by [3H]thymidine incorporation assay; in short: as §2
SW872 [46] = assay: Cytotoxicity against human SW872 cells at 0.25 to 2.0 uM after 24 hrs by [3H]thymidine incorporation assay; in short: as §3
SW872 [47] = assay: Cytotoxicity against human SW872 cells at 0.25 to 2.0 uM after 48 hrs by [3H]thymidine incorporation assay; in short: as §3
SW872 [48] = assay: Cytotoxicity against human SW872 cells at 0.25 to 2.0 uM after 72 hrs by [3H]thymidine incorporation assay; in short: as §3
ZR-75-1 [49] = assay: Cytotoxicity against human ZR-75-1 cells at 0.25 to 2.0 uM after 24 hrs by [3H]thymidine incorporation assay; in short: as §3
ZR-75-1 [50] = assay: Cytotoxicity against human ZR-75-1 cells at 0.25 to 2.0 uM after 48 hrs by [3H]thymidine incorporation assay; in short: as §3
ZR-75-1 [51] = assay: Cytotoxicity against human ZR-75-1 cells at 0.25 to 2.0 uM after 72 hrs by [3H]thymidine incorporation assay; in short: as §3

C=C1C(=O)O[C@]23C[C@H]1CCC(CO)=C2C(=O)C=C3C
IC50 [1]: 260 nM | IC50 (HL-60 [2]): 260 nM | IC50 (A-431 [3]): 1500 nM | IC50 (A-431 [4]): 1300 nM | IC50 (A-431 [5]): 900 nM | IC50 (HEp-2 [6]): 1500 nM | IC50 (HEp-2 [7]): 1300 nM | IC50 (HEp-2 [8]): 1100 nM | IC50 (MCF7 [9]): 800 nM | IC50 (MCF7 [10]): 700 nM | IC50 (MCF7 [11]): 1000 nM | IC50 (OVCAR-3 [12]): 1900 nM | IC50 (OVCAR-3 [13]): 2100 nM | IC50 (OVCAR-3 [14]): 1800 nM | IC50 [15]: 2800 nM | IC50 [16]: 2600 nM | IC50 [17]: 1200 nM | IC50 [18]: 3200 nM | IC50 [19]: 2400 nM | IC50 [20]: 1800 nM | IC50 (SW872 [21]): 3100 nM | IC50 (SW872 [22]): 2200 nM | IC50 (SW872 [23]): 2800 nM | IC50 (ZR-75-1 [24]): 600 nM | IC50 (ZR-75-1 [25]): 900 nM | IC50 (ZR-75-1 [26]): 1000 nM

C=C1C(=O)O[C@]23C[C@H]1CCC(CO[C@H]1O[C@@H](CO)[C@H](O)[C@@H](O)[C@@H]1O)=C2C(=O)C=C3C
Activity (GTB): inactive | Activity (HL-60 [27]): inactive | Activity (A-431 [28]): inactive | Activity (A-431 [29]): inactive | Activity (A-431 [30]): inactive | Activity (HEp-2 [31]): inactive | Activity (HEp-2 [32]): inactive | Activity (HEp-2 [33]): inactive | Activity (MCF7 [34]): inactive | Activity (MCF7 [35]): inactive | Activity (MCF7 [36]): inactive | Activity (OVCAR-3 [37]): inactive | Activity (OVCAR-3 [38]): inactive | Activity (OVCAR-3 [39]): inactive | Activity (SK-MEL-28 [40]): inactive | Activity (SK-MEL-28 [41]): inactive | Activity (SK-MEL-28 [42]): inactive | Activity (SK37 [43]): inactive | Activity (SK37 [44]): inactive | Activity (SK37 [45]): inactive | Activity (SW872 [46]): inactive | Activity (SW872 [47]): inactive | Activity (SW872 [48]): inactive | Activity (ZR-75-1 [49]): inactive | Activity (ZR-75-1 [50]): inactive | Activity (ZR-75-1 [51]): inactive

C=C1C(=O)O[C@@H]2C[C@@H](C)[C@@H]3C=CC(=O)[C@@]3(C)[C@@H](O)[C@H]12 [HELENALIN]
IC50 [1]: 270 nM | IC50 (HL-60 [2]): 320 nM | IC50 (A-431 [3]): 900 nM | IC50 (A-431 [4]): 900 nM | IC50 (A-431 [5]): 800 nM | IC50 (HEp-2 [6]): 900 nM | IC50 (HEp-2 [7]): 900 nM | IC50 (HEp-2 [8]): 800 nM | IC50 (MCF7 [9]): 800 nM | IC50 (MCF7 [10]): 500 nM | IC50 (MCF7 [11]): 700 nM | IC50 (OVCAR-3 [12]): 1400 nM | IC50 (OVCAR-3 [13]): 1600 nM | IC50 (OVCAR-3 [14]): 1700 nM | IC50 [15]: 1300 nM | IC50 [16]: 900 nM | IC50 [17]: 500 nM | IC50 [18]: 1300 nM | IC50 [19]: 1200 nM | IC50 [20]: 700 nM | IC50 (SW872 [21]): 1400 nM | IC50 (SW872 [22]): 1200 nM | IC50 (SW872 [23]): 1200 nM | IC50 (ZR-75-1 [24]): 700 nM | IC50 (ZR-75-1 [25]): 800 nM | IC50 (ZR-75-1 [26]): 1100 nM
